Laboratory results: ChEMBL document CHEMBL3124914, “Cytotoxic clerodane diterpenes from Zuelania guidonia” (J Nat Prod, 2014)

What was measured:
[1] = Cytotoxicity against human CEM/ADR5000 cells assessed as cell viability after 24 hrs by MTT assay; format: functional, cell-based; conditions: ADR5000, 24 h
Procedure, shortened: (§1)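 Cells kept at 37 °C, 5% CO2 in RPMI 1640 with 10% heat-inactivated FBS, […] streptomycin, and 100 U/mL penicillin. Seeding per well: 1.2 × 10^4 for MIA-PaCa-2, 4 × 10^4 for CCRF-CEM and CEM-ADR5000, and 2 × 10^5 for PBMCs from healthy donors. Compounds were given in DMSO (0.1% DMSO solvent control) at various concentrations for 24 h. Read-out was MTT, and IC50 was taken by nonlinear regression.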

[2] = Cytotoxicity against human MIAPaCa2 cells assessed as cell viability after 24 hrs by MTT assay; format: functional, cell-based; conditions: MIA PaCa-2, 24 h; procedure, shortened: as §1
PBMC = assay: Cytotoxicity against human PBMC assessed as cell viability after 24 hrs by MTT assay; format: cell-based; procedure, shortened: as §1
CCRF-CEM = assay: Cytotoxicity against human CCRF-CEM cells assessed as cell viability after 24 hrs by MTT assay; format: functional, cell-based; procedure, shortened: as §1

Q: For `C=CC(=C)CC[C@]1(C)[C@H](C)C[C@H](O)[C@@]23C(=C[C@@H](OC(=O)/C=C/c4ccccc4)C[C@@H]12)[C@@H](OC(C)=O)O[C@H]3OC(C)=O` (relative stereo), which IC50 [1] is on record?
A: Its IC50 is 4.6 µM.

Q: And the IC50 [2]?
A: Its IC50 is 4.6 µM.

Q: And the IC50 (PBMC)?
A: The IC50 was > 10 µM.

Q: And the IC50 (CCRF-CEM)?
A: The IC50 was 1.6 µM.

Q: What does the source list for `C=CC(=C)CC[C@]1(C)[C@H](C)C[C@H](OC(=O)CC(O)CCCCCCCCC)[C@@]23C(=C[C@H](O)C[C@@H]12)[C@@H](OC(C)=O)O[C@H]3OC(C)=O` (relative stereo)?
A: IC50 [1]: 5.7 µM; IC50 [2]: 7.4 µM; IC50 (PBMC): > 10 µM; IC50 (CCRF-CEM): 2.5 µM

Q: Which IC50 [1] does the source give for `C=CC(=C)[C@H](O)C[C@]1(C)[C@H](C)C[C@H](OC(=O)CC(O)CCCCCCCCC)[C@@]23C(=C[C@H](O)C[C@@H]12)[C@@H](OC(C)=O)O[C@H]3OC(C)=O` (relative stereo) here?
A: The IC50 was > 10 µM.

Q: What about the IC50 [2] of the same compound?
A: The IC50 was > 10 µM.

Q: What about the IC50 (PBMC) of the same compound?
A: The IC50 was > 10 µM.

Q: And the IC50 (CCRF-CEM)?
A: The IC50 was 5.5 µM.

Q: Which results are given for `CC(=O)O[C@H]1O[C@@H](OC(C)=O)[C@]23C1=C[C@H](O)C[C@H]2[C@](C)(CCC1=CCOOC1)[C@H](C)C[C@@H]3OC(=O)/C=C/c1ccccc1` (relative stereo)?
A: IC50 [1]: 7.5 µM; IC50 [2]: 6.9 µM; IC50 (PBMC): > 10 µM; IC50 (CCRF-CEM): 1.9 µM

Q: What does the source list for `C=CC(=C)[C@@H](O)C[C@]1(C)[C@H](C)C[C@H](OC2OC[C@@H](O)[C@H](O)[C@H]2O)[C@@]23C(=C[C@H](OC(=O)CCCCCCCCC)C[C@@H]12)[C@@H](OC(C)=O)O[C@H]3OC(C)=O` (relative stereo)?
A: IC50 [1]: > 10 µM; IC50 [2]: > 10 µM; IC50 (PBMC): > 10 µM; IC50 (CCRF-CEM): 9.1 µM

Q: With `CCCCCCCCCC(=O)O[C@H]1C=C2[C@@H](OC(C)=O)O[C@@H](OC(C)=O)[C@]23[C@@H](OC2OC[C@@H](O)[C@H](O)[C@H]2O)C[C@@H](C)[C@@](C)(C[C@H](O)C2=CCOOC2)[C@@H]3C1` (relative stereo) as the compound, how does the IC50 [1] read?
A: Its IC50 is > 10 µM.

Q: And the IC50 [2]?
A: The IC50 was > 10 µM.

Q: And the IC50 (PBMC)?
A: Its IC50 is > 10 µM.

Q: And the IC50 (CCRF-CEM)?
A: The IC50 was 8 µM.

Q: For `CCCCCCCCCC(=O)O[C@H]1C=C2[C@@H](OC(C)=O)O[C@@H](OC(C)=O)[C@]23[C@@H](OC2OC[C@@H](O)[C@H](O)[C@H]2O)C[C@@H](C)[C@@](C)(C[C@@H](O)C2=CCOOC2)[C@@H]3C1` (relative stereo), which IC50 [1] is on record?
A: The IC50 was > 10 µM.

Q: And the IC50 [2]?
A: The IC50 was > 10 µM.

Q: And the IC50 (PBMC)?
A: Its IC50 is > 10 µM.

Q: What about the IC50 (CCRF-CEM) of the same compound?
A: Its IC50 is 8.4 µM.

Q: With `C=CC(=C)CC[C@]1(C)[C@H](C)CC[C@@]23C(=CC(=O)C[C@@H]12)[C@@H](OC(C)=O)O[C@H]3OC(C)=O` (relative stereo) as the compound, how does the IC50 [1] read?
A: Its IC50 is > 10 µM.

Q: What about the IC50 [2] of the same compound?
A: Its IC50 is > 10 µM.

Q: What about the IC50 (PBMC) of the same compound?
A: Its IC50 is > 10 µM.

Q: And the IC50 (CCRF-CEM)?
A: Its IC50 is 9.5 µM.

Q: Which IC50 [1] does the source give for `C=CC(=C)CC[C@]1(C)[C@H](C)C[C@H](OC(=O)/C=C/c2ccccc2)[C@@]23C(=C[C@H](O)C[C@@H]12)[C@@H](OC(C)=O)O[C@H]3OC(C)=O` (relative stereo) here?
A: Its IC50 is 8.6 µM.

Q: And the IC50 [2]?
A: The IC50 was > 10 µM.

Q: What about the IC50 (PBMC) of the same compound?
A: Its IC50 is > 10 µM.

Q: What about the IC50 (CCRF-CEM) of the same compound?
A: Its IC50 is 5.3 µM.

Q: Which IC50 [1] does the source give for `CC[C@@]1(O)C(=O)OCc2c1cc1n(c2=O)Cc2cc3ccccc3nc2-1` [CAMPTOTHECIN] here?
A: The IC50 was 0.3 µM.

Q: What about the IC50 [2] of the same compound?
A: The IC50 was > 10 µM.

Q: What about the IC50 (PBMC) of the same compound?
A: The IC50 was > 10 µM.

Q: And the IC50 (CCRF-CEM)?
A: Its IC50 is 0.08 µM.

Q: With `COc1cccc2c1C(=O)c1c(O)c3c(c(O)c1C2=O)C[C@@](O)(C(=O)CO)C[C@@H]3O[C@H]1C[C@H](N)[C@H](O)[C@H](C)O1` [DOXORUBICIN] as the compound, how does the IC50 [1] read?
A: Its IC50 is > 10 µM.

Q: What about the IC50 [2] of the same compound?
A: Its IC50 is 4.8 µM.

Q: What about the IC50 (PBMC) of the same compound?
A: Its IC50 is > 10 µM.

Q: What about the IC50 (CCRF-CEM) of the same compound?
A: Its IC50 is 0.5 µM.
